system: SK-OV-3; assay: Ratio for antiproliferative activity against NTR- SKOV3 cells to NTR+ SKOV3 cells after 18 hrs; format: functional, Homo sapiens; details: not given
Summary of the method: (§1)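 SKOV3 ovarian carcinoma cells stably transduced with a retroviral NTR vector and selected with 1 mg/mL G418, compared with parental SKOV3. Plated at 20 000 cells/well and allowed to adhere 24 h. Prodrug range given for 18 h, then replaced with drug-free medium. MTT survival read 2 days later. Ratio is NTR⁻/NTR⁺ IC50.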

SMILES	Ratio
O=[N+]([O-])c1ccc(C2CCNP(=O)(N(CCCl)CCCl)O2)cc1 (racemic; trans)	270
NC(=O)c1cc(N2CC2)c([N+](=O)[O-])cc1[N+](=O)[O-] [TRETAZICAR]	>400

system: not listed separately; assay: (§2) Half life in phosphate buffer at pH 7 at 37 degC assessed as reduction by Escherichia coli nitroreductase by NR assay; format: ADME; details: buffer
Summary of the method: (§3)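 Substrate at 0.2 mM with 1 mM NADH in 10 mM sodium phosphate buffer, pH 7.0, at 37 °C. Reaction started by adding 1.8 µg E. coli nitroreductase; 2 mM cysteine added for one compound. Aliquots taken at intervals, quenched with acetonitrile, frozen, then analysed by HPLC. Half-life calculated from substrate disappearance.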

SMILES	T1/2
O=[N+]([O-])c1ccc(C2CCNP(=O)(N(CCCl)CCCl)N2)cc1 (racemic; trans)	4.2 min

system: nitroreductase; assay: as §2; format: ADME; details: Escherichia coli, Escherichia coli nitroreductase in phosphate buffer; summary of the method: as §3

SMILES	half-life
O=[N+]([O-])c1ccc(C2CCNP(=O)(N(CCCl)CCCl)N2)cc1 (racemic; cis)	6.4 min
O=[N+]([O-])c1ccc(C2CCNP(=O)(N(CCCl)CCCl)O2)cc1 (racemic; trans)	3.9 min
NC(=O)c1cc(N2CC2)c([N+](=O)[O-])cc1[N+](=O)[O-] [TRETAZICAR]	5 min

system: V79; assay: Antiproliferative activity against chinese hamster V79 cells after 72 hrs; format: functional, cell-based, Cricetulus griseus; details: Cricetulus griseus, V79, 72 h
Summary of the method: (§4)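 V79 Chinese hamster fibroblasts: NTR⁺ cells stably transfected with a bicistronic NTR/puromycin-resistance vector and kept under puromycin selection; vector-only NTR⁻ controls. Seeded 1000 cells/well, recovered 24 h, then exposed to serially diluted drug for 3 days at 37 °C, initially up to 100 µM. SRB stain read at 570 nm. IC50 interpolated; ratio is NTR⁻/NTR⁺ IC50.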

SMILES	IC50
O=[N+]([O-])c1ccc(C2CCNP(=O)(N(CCCl)CCCl)N2)cc1 (racemic; cis)	56.8 µM
O=[N+]([O-])c1ccc(C2CCNP(=O)(N(CCCl)CCCl)O2)cc1 (racemic; trans)	608 µM
O=P1(N(CCCl)CCCl)NC(OO)CCO1 (stereo not drawn) [PERFOSFAMIDE]	3.1 µM
NC(=O)c1cc(N2CC2)c([N+](=O)[O-])cc1[N+](=O)[O-] [TRETAZICAR]	254 µM

same assay, conditions: v79

SMILES	IC50
O=[N+]([O-])c1ccc(C2CCNP(=O)(N(CCCl)CCCl)N2)cc1 (racemic; trans)	> 100 µM

system: V79; assay: Antiproliferative activity against NTR expressing chinese hamster V79 cells after 72 hrs; format: functional, cell-based, Cricetulus griseus; details: Cricetulus griseus, V79, 72 h; summary of the method: as §4

SMILES	IC50
O=[N+]([O-])c1ccc(C2CCNP(=O)(N(CCCl)CCCl)O2)cc1 (racemic; trans)	0.027 µM
O=P1(N(CCCl)CCCl)NC(OO)CCO1 (stereo not drawn) [PERFOSFAMIDE]	2.7 µM
NC(=O)c1cc(N2CC2)c([N+](=O)[O-])cc1[N+](=O)[O-] [TRETAZICAR]	0.036 µM

same assay, conditions: v79

SMILES	IC50
O=[N+]([O-])c1ccc(C2CCNP(=O)(N(CCCl)CCCl)N2)cc1 (racemic; cis)	4.6 µM
O=[N+]([O-])c1ccc(C2CCNP(=O)(N(CCCl)CCCl)N2)cc1 (racemic; trans)	48.3 µM

system: V79; assay: Ratio for antiproliferative activity against NTR- V79 cells to NTR+ V79 cells after 72 hrs; format: functional, Cricetulus griseus; details: not given; summary of the method: as §4

SMILES	Ratio
O=[N+]([O-])c1ccc(C2CCNP(=O)(N(CCCl)CCCl)N2)cc1 (racemic; cis)	12
O=[N+]([O-])c1ccc(C2CCNP(=O)(N(CCCl)CCCl)N2)cc1 (racemic; trans)	>2.1
O=[N+]([O-])c1ccc(C2CCNP(=O)(N(CCCl)CCCl)O2)cc1 (racemic; trans)	23000
O=P1(N(CCCl)CCCl)NC(OO)CCO1 (stereo not drawn) [PERFOSFAMIDE]	1.1
NC(=O)c1cc(N2CC2)c([N+](=O)[O-])cc1[N+](=O)[O-] [TRETAZICAR]	7100

system: V79; assay: Antiproliferative activity against chinese hamster V79 cells after 1 hr; format: functional, cell-based; details: Cricetulus griseus, V79, 1 h
Summary of the method: (§5)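 Same stable NTR⁺ and vector-only NTR⁻ V79 pair, seeded 1000 cells/well and recovered 24 h. Cells exposed to drug for 1 h only, initially up to 100 µM, then given drug-free medium. SRB viability was read 3 days after drug addition. IC50 is the concentration giving 50% of control cell number; ratio is NTR⁻/NTR⁺.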

SMILES	IC50
O=[N+]([O-])c1ccc(C2CCNP(=O)(N(CCCl)CCCl)O2)cc1 (racemic; trans)	> 100 µM
NC(=O)c1cc(N2CC2)c([N+](=O)[O-])cc1[N+](=O)[O-] [TRETAZICAR]	> 100 µM

system: V79; assay: Antiproliferative activity against NTR expressing chinese hamster V79 cells after 1 hr; format: functional, cell-based, Cricetulus griseus; details: Cricetulus griseus, V79, 1 h; summary of the method: as §5

SMILES	IC50
O=[N+]([O-])c1ccc(C2CCNP(=O)(N(CCCl)CCCl)O2)cc1 (racemic; trans)	0.17 µM
NC(=O)c1cc(N2CC2)c([N+](=O)[O-])cc1[N+](=O)[O-] [TRETAZICAR]	0.31 µM

system: V79; assay: Ratio for antiproliferative activity against NTR- V79 cells to NTR+ V79 cells after 1 hr; format: functional, cell-based, Cricetulus griseus; details: not given; summary of the method: as §5

SMILES	Ratio
O=[N+]([O-])c1ccc(C2CCNP(=O)(N(CCCl)CCCl)O2)cc1 (racemic; trans)	>590
NC(=O)c1cc(N2CC2)c([N+](=O)[O-])cc1[N+](=O)[O-] [TRETAZICAR]	>320

system: SK-OV-3; assay: Antiproliferative activity against human SKOV3 cells infected with 100 pfu/cell retrovirus after 18 hrs; format: functional, cell-based; details: Homo sapiens, SK-OV-3, 18 h

SMILES	IC50
O=[N+]([O-])c1ccc(C2CCNP(=O)(N(CCCl)CCCl)O2)cc1 (racemic; trans)	> 1000 µM
NC(=O)c1cc(N2CC2)c([N+](=O)[O-])cc1[N+](=O)[O-] [TRETAZICAR]	> 1000 µM

system: SK-OV-3; assay: Antiproliferative activity against NTR expressing human SKOV3 cells […] after 18 hrs; format: functional, cell-based; details: Homo sapiens, SK-OV-3, 18 h

SMILES	IC50
O=[N+]([O-])c1ccc(C2CCNP(=O)(N(CCCl)CCCl)O2)cc1 (racemic; trans)	5 µM

system: SK-OV-3; assay: Ratio for antiproliferative activity against NTR- SKOV3 cells to NTR+ SKOV3 cells infected with 100 pfu/cell retrovirus after 18 hrs; format: functional, Homo sapiens; details: not given

SMILES	Ratio
O=[N+]([O-])c1ccc(C2CCNP(=O)(N(CCCl)CCCl)O2)cc1 (racemic; trans)	>200
NC(=O)c1cc(N2CC2)c([N+](=O)[O-])cc1[N+](=O)[O-] [TRETAZICAR]	>210

system: SK-OV-3; assay: Antiproliferative activity against human SKOV3 cells after 18 hrs; format: functional, cell-based; details: Homo sapiens, SK-OV-3, 18 h; summary of the method: as §1

SMILES	IC50
O=[N+]([O-])c1ccc(C2CCNP(=O)(N(CCCl)CCCl)O2)cc1 (racemic; trans)	570 µM
NC(=O)c1cc(N2CC2)c([N+](=O)[O-])cc1[N+](=O)[O-] [TRETAZICAR]	> 790 µM

system: SK-OV-3; assay: Antiproliferative activity against NTR expressing human SKOV3 cells after 18 hrs; format: functional, cell-based; details: Homo sapiens, SK-OV-3, 18 h; summary of the method: as §1

SMILES	IC50
O=[N+]([O-])c1ccc(C2CCNP(=O)(N(CCCl)CCCl)O2)cc1 (racemic; trans)	2.1 µM
NC(=O)c1cc(N2CC2)c([N+](=O)[O-])cc1[N+](=O)[O-] [TRETAZICAR]	2 µM

system: SK-OV-3; assay: Antiproliferative activity against human SKOV3 cells infected with 10 pfu/cell retrovirus after 18 hrs; format: functional, cell-based; details: SK-OV-3, 18 h

SMILES	IC50
NC(=O)c1cc(N2CC2)c([N+](=O)[O-])cc1[N+](=O)[O-] [TRETAZICAR]	625 µM

system: SK-OV-3; assay: Ratio for antiproliferative activity against NTR- SKOV3 cells to NTR+ SKOV3 cells infected with 10 pfu/cell retrovirus after 18 hrs; format: functional, Homo sapiens; details: not given

SMILES	Ratio
NC(=O)c1cc(N2CC2)c([N+](=O)[O-])cc1[N+](=O)[O-] [TRETAZICAR]	12
